In brackets after ≈: the same amount, converted by molar mass.
Experiments:
Assay type in all cases: functional
[1] = test system: Escherichia coli; assay: MIC against aerobic organism Escherichia coli strain 2891; settings: Escherichia coli; read-out: MIC
Summary of the method: (§1)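 Agar-dilution MIC in µg/mL against aerobic bacterial strains on tryptocase soy agar, with inoculum applied as spots. Most series used 10^5 cfu per spot, and a later series used 10^4 cfu per spot. In some tables, footnoted strains were instead tested on Mueller-Hinton or nutrient agar. β-Lactamase-producing strains are flagged.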

[2] = test system: Salmonella; assay: Minimum inhibitory concentration against aerobic organism Salmonella strain 3860; summary of the method: as §1
[3] = test system: Klebsiella aerogenes; assay: Minimum inhibitory concentration against aerobic organism Enterobacter aerogenes strain 2828; summary of the method: as §1
[4] = test system: Enterococcus faecalis; assay: Minimum inhibitory concentration against aerobic organism Streptococcus faecalis strain 2864; summary of the method: as §1
[5] = test system: Enterobacter cloacae; assay: Minimum inhibitory concentration against aerobic organism Enterobacter cloacae strain 2646; settings: Enterobacter cloacae; read-out: MIC; summary of the method: as §1
[6] = test system: Pseudomonas aeruginosa; assay: Minimum inhibitory concentration against aerobic organism Pseudomonas aeruginosa strain 2835; summary of the method: as §1
[7] = test system: Staphylococcus aureus; assay: Minimum inhibitory concentration against aerobic organism Staphylococcus aureus strain 2865; summary of the method: as §1
[8] = test system: Morganella morganii; assay: Minimum inhibitory concentration against aerobic organism Morganella morganii strain 2833; settings: Morganella morganii; read-out: MIC; summary of the method: as §1
[9] = test system: Proteus mirabilis; assay: Minimum inhibitory concentration against aerobic organism Proteus mirabilis strain 2830; settings: Proteus mirabilis; read-out: MIC; summary of the method: as §1
[10] = test system: Klebsiella pneumoniae; assay: Minimum inhibitory concentration against aerobic organism Klebsiella pneumoniae strain 4005; summary of the method: as §1
[11] = test system: Staphylococcus aureus; assay: Minimum inhibitory concentration against aerobic organism Staphylococcus aureus strain 2868; settings: Staphylococcus aureus; read-out: MIC; summary of the method: as §1
[12] = test system: Proteus vulgaris; assay: Minimum inhibitory concentration against aerobic organism Proteus vulgaris strain 2829; settings: Proteus vulgaris; read-out: MIC; summary of the method: as §1
[13] = test system: Klebsiella pneumoniae; assay: Minimum inhibitory concentration against aerobic organism Klebsiella pneumoniae strain 2882; settings: Klebsiella pneumoniae; read-out: MIC; summary of the method: as §1
[14] = test system: Shigella; assay: Minimum inhibitory concentration against aerobic organism Shigella species strain 2880; settings: Shigella; read-out: MIC; summary of the method: as §1
[15] = Minimum inhibitory concentration against aerobic organism Salmonella schottmuelleri strain 2837; settings: Salmonella; read-out: MIC; summary of the method: as §1
[16] = test system: Streptococcus pyogenes; assay: Minimum inhibitory concentration against aerobic organism Streptococcus pyogenes strain 3124; settings: Streptococcus pyogenes; read-out: MIC; summary of the method: as §1
[17] = test system: Serratia marcescens; assay: Minimum inhibitory concentration against aerobic organism Serratia marcescens strain 2852; settings: Serratia marcescens; read-out: MIC; summary of the method: as §1
[18] = test system: Klebsiella aerogenes; assay: Minimum inhibitory concentration against aerobic organism Enterobacter aerogenes strain 2906; settings: Klebsiella aerogenes; read-out: MIC; summary of the method: as §1
[19] = test system: Enterococcus faecalis; assay: Minimum inhibitory concentration against aerobic organisms Streptococcus faecalis strain 2864; summary of the method: as §1
[20] = test system: Enterobacter cloacae; assay: Minimum inhibitory concentration against aerobic organism Enterobacter cloacae 2646; summary of the method: as §1

Row | Structure (SMILES) | MIC [1] [µg/mL] | MIC [2] [µg/mL] | MIC [3] [µg/mL] | MIC [4] [µg/mL] | MIC [5] [µg/mL] | MIC [6] [µg/mL] | MIC [7] [µg/mL] | MIC [8] [µg/mL] | MIC [9] [µg/mL] | MIC [10] [µg/mL] | MIC [11] [µg/mL] | MIC [12] [µg/mL] | MIC [13] [µg/mL] | MIC [14] [µg/mL] | MIC [15] [µg/mL] | MIC [16] [µg/mL] | MIC [17] [µg/mL] | MIC [18] [µg/mL] | MIC [19] [µg/mL] | MIC [20] [µg/mL]
1 | CC1(C)S[C@@H]2[C@H](NC=[N+]3CCCCCC3)C(=O)N2[C@H]1C(=O)[O-] | 12.5 (≈ 38.4 µM) | 0.125 (≈ 0.384 µM) | 64 (≈ 197 µM) | > 100 |  | > 128 | 8 (≈ 24.6 µM) | > 128 | > 128 | 16 (≈ 49.2 µM) | > 100 | 0.5 (≈ 1.54 µM) | 100 (≈ 307 µM) | 12.5 (≈ 38.4 µM) | 12.5 (≈ 38.4 µM) |  |  |  |  | 
2 | Cn1nnnc1SCC1=C(C(=O)[O-])N2C(=O)[C@@H](Nc3cc[n+](COCC(Cl)(Cl)Cl)cc3C(=O)OC(C)(C)C)[C@H]2SC1 | 128 (≈ 192 µM) | > 128 | > 128 | > 128 | > 128 | > 128 | 128 (≈ 192 µM) | > 128 | > 128 | > 128 | > 128 | > 128 |  |  |  |  |  |  |  | 
3 | O=C([O-])C1=C(CO)CS[C@@H]2[C@H](Nc3cc[n+](Cc4ccccc4)cc3)C(=O)N12 | 0.5 (≈ 1.26 µM) | > 128 | 128 (≈ 322 µM) | > 128 | 1 (≈ 2.52 µM) | > 128 | 0.5 (≈ 1.26 µM) | > 128 | > 128 | > 128 | 16 (≈ 40.3 µM) | < 0.06 |  |  |  |  |  |  |  | 
4 | COC[n+]1ccc(N[C@@H]2C(=O)N3C(C(=O)[O-])=C(CSc4nnnn4C)CS[C@H]23)cc1 | 0.125 (≈ 0.278 µM) |  |  | > 128 | 32 (≈ 71.2 µM) | > 128 |  | > 128 | 64 (≈ 142 µM) |  | 16 (≈ 35.6 µM) | < 0.06 | 1 (≈ 2.22 µM) | 0.5 (≈ 1.11 µM) | 1 (≈ 2.22 µM) | 0.125 (≈ 0.278 µM) | > 128 | 64 (≈ 142 µM) |  | 
5 | CC[n+]1ccc(N[C@@H]2C(=O)N3C(C(=O)[O-])=C(CSc4nnnn4C)CS[C@H]23)cc1 | < 0.5 |  |  | > 128 | 2 (≈ 4.61 µM) | > 128 |  | 0.5 (≈ 1.15 µM) | 2 (≈ 4.61 µM) |  | 64 (≈ 148 µM) | < 0.06 | 1 (≈ 2.31 µM) | < 0.5 | 4 (≈ 9.23 µM) | 1 (≈ 2.31 µM) | > 128 | 0.5 (≈ 1.15 µM) |  | 

Results, then the molecule that gave them:

Row | MIC [1] [µg/mL] | MIC [2] [µg/mL] | MIC [3] [µg/mL] | MIC [4] [µg/mL] | MIC [5] [µg/mL] | MIC [6] [µg/mL] | MIC [7] [µg/mL] | MIC [8] [µg/mL] | MIC [9] [µg/mL] | MIC [10] [µg/mL] | MIC [11] [µg/mL] | MIC [12] [µg/mL] | MIC [13] [µg/mL] | MIC [14] [µg/mL] | MIC [15] [µg/mL] | MIC [16] [µg/mL] | MIC [17] [µg/mL] | MIC [18] [µg/mL] | MIC [19] [µg/mL] | MIC [20] [µg/mL] | Structure (SMILES)
6 | 0.125 (≈ 0.278 µM) | 128 (≈ 285 µM) | 32 (≈ 71.2 µM) | > 128 | 1 (≈ 2.22 µM) | > 128 | 8 (≈ 17.8 µM) | > 128 | > 128 | 128 (≈ 285 µM) | > 128 | 0.25 (≈ 0.556 µM) |  |  |  |  |  |  |  |  | CCO[n+]1ccc(N[C@@H]2C(=O)N3C(C(=O)[O-])=C(CSc4nnnn4C)CS[C@H]23)cc1
7 | < 0.06 | 4 (≈ 7.79 µM) | 1 (≈ 1.95 µM) | 128 (≈ 249 µM) | 0.125 (≈ 0.243 µM) | > 128 | 0.5 (≈ 0.974 µM) | 32 (≈ 62.3 µM) | 64 (≈ 125 µM) | 8 (≈ 15.6 µM) | 1 (≈ 1.95 µM) | 0.25 (≈ 0.487 µM) |  |  |  |  |  |  |  |  | Cn1nnnc1SCC1=C(C(=O)[O-])N2C(=O)[C@@H](Nc3cc[n+](Cc4ccc(F)cc4)cc3)[C@H]2SC1
8 | 64 | > 128 | > 128 | > 128 | > 128 | > 128 | > 128 | > 128 | > 128 | > 128 | > 128 | > 128 |  |  |  |  |  |  |  |  | Cn1nnnc1SCC1=C(C(=O)[O-])N2C(=O)[C@@H](Nc3cc[n+](COCC(Cl)(Cl)Cl)cc3C(=O)[O-])[C@H]2SC1.[Na+]
9 | 4 |  |  | > 128 | 64 | > 128 |  | > 128 | 64 |  | 32 | 1 | 8 | 2 | 4 | 2 | > 128 | 32 |  |  | Cn1nnnc1SCC1=C(C(=O)[O-])N2C(=O)[C@@H](Nc3cc[n+](CC(=O)[O-])cc3)[C@H]2SC1.[Na+]
10 | < 0.125 | 0.25 | 0.5 | > 128 | 0.05 | 128 | 1 | 16 | 64 | 1 | 4 | < 0.125 |  |  |  |  |  |  |  |  | O=C([O-])CSc1nnc(SCC2=C(C(=O)[O-])N3C(=O)[C@@H](Nc4cc[n+](Cc5ccccc5)cc4)[C@H]3SC2)s1.[Na+]
11 | > 128 | 2 (≈ 5.04 µM) | 32 (≈ 80.7 µM) |  |  | > 128 | 0.015 (≈ 0.0378 µM) | > 128 | 32 (≈ 80.7 µM) | 0.25 (≈ 0.631 µM) | 0.06 (≈ 0.151 µM) | 128 (≈ 323 µM) |  |  |  |  |  |  | 8 (≈ 20.2 µM) | > 128 | CC(=O)OCC1=C(C(=O)O)N2C(=O)[C@@H](NC(=O)Cc3cccs3)[C@H]2SC1 [CEPHALOTHIN]

Source: ChEMBL document CHEMBL1122046, “Quaternary heterocyclylamino beta-lactams: a generic alternative to the classical acylamino side chain” (1982)
